From ChEMBL document CHEMBL4052611, “Opportunistic Sampling of Roadkill as an Entry Point to Accessing Natural Products Assembled by Bacteria Associated with Non-anthropoidal Mammalian Microbiomes” (J Nat Prod, 2017)

Tests used:
Candida albicans [1] = experiment: Induction of cell killing in Candida albicans SC5314 up to 100 uM after 48 hrs by XTT assay
Summary of the method: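 Growth assay based on CLSI M27-A3, modified. SC5314 was precultured overnight in BHI at 37 °C, washed in PBS (pH 7.4) and resuspended at 2.5×10^3 cells mL^-1 in RPMI-1640/MOPS (pH 7.0). Compounds came from 2 mM DMSO stocks (DMSO ≤2% v/v final). After 48 h at 37 °C, viability was read by XTT (0.1 mg mL^-1, 1 h) at A492. MIC = lowest concentration giving ≥85% loss of metabolic activity. Triplicate, three occasions.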

Candida albicans [2] = experiment: Antibiofilm activity against Candida albicans SC5314 after 48 hrs by XTT assay; type: functional; conditions: SC5314, 48 h
Summary of the method: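 SC5314 grown overnight in BHI at 37 °C, then washed in PBS and resuspended in RPMI-1640 buffered to pH 7.0 with 0.17 M MOPS. Cells at 2.5×10^3 cells mL^-1 were incubated 48 h at 37 °C with compounds (2 mM DMSO stocks; DMSO ≤2% v/v final). Wells were washed twice with PBS and refilled with fresh medium. Biofilm was read by XTT (0.1 mg mL^-1, 1 h, 37 °C) at A492. Triplicate, three separate occasions.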

Structure (SMILES): CCCCCCC[C@@H]1CC(=O)N[C@H](CC(C)C)C(=O)N[C@@H](CO)C(=O)N[C@@H]([C@@H](C)O)C(=O)N[C@H](Cc2ccc(O)cc2)C(=O)N[C@@H]([C@@H](C)CC)C(=O)O1
- Activity (Candida albicans [1]): Non-Toxic
- IC50 (Candida albicans [2]): 29.2 µM

Structure (SMILES): CCCCC[C@@H]1CC(=O)N[C@H](CC(C)C)C(=O)N[C@@H](CO)C(=O)N[C@@H]([C@@H](C)O)C(=O)N[C@H](Cc2ccccc2)C(=O)N[C@@H]([C@@H](C)CC)C(=O)O1
- Activity (Candida albicans [1]): Non-Toxic
- IC50 (Candida albicans [2]): 13.4 µM

Structure (SMILES): CCCCCCC[C@@H]1CC(=O)N[C@H](CC(C)C)C(=O)N[C@@H](CO)C(=O)N[C@@H]([C@@H](C)O)C(=O)N[C@H](Cc2ccccc2)C(=O)N[C@@H](C(C)C)C(=O)O1
- Activity (Candida albicans [1]): Non-Toxic
- IC50 (Candida albicans [2]): 59.8 µM

Structure (SMILES): CCCCCCC[C@@H]1CC(=O)N[C@H](CC(C)C)C(=O)N[C@@H](CO)C(=O)N[C@@H]([C@@H](C)O)C(=O)N[C@H](Cc2ccccc2)C(=O)N[C@@H]([C@@H](C)CC)C(=O)O1
- Activity (Candida albicans [1]): Non-Toxic
- IC50 (Candida albicans [2]): 7.7 µM
